Reference: ChEMBL document CHEMBL3112403, “Design, synthesis and evaluation of second generation MurF inhibitors based on a cyanothiophene scaffold” (Eur J Med Chem, 2014)
The source made the active and inactive calls. The rule behind the calls is not given here.

Tests used:
[1] = molecular target: T1, UDP-N-acetylmuramoyl-tripeptide--D-alanyl-D-alanine ligase (Streptococcus pneumoniae) (UniProt Q9ZHC3); assay: Inhibition of Streptococcus pneumoniae MurF ligase using D-Ala-D-Ala as substrate assessed as residual activity at 100 uM after 15 mins by malachite green assay
T1 sequence (whole entry): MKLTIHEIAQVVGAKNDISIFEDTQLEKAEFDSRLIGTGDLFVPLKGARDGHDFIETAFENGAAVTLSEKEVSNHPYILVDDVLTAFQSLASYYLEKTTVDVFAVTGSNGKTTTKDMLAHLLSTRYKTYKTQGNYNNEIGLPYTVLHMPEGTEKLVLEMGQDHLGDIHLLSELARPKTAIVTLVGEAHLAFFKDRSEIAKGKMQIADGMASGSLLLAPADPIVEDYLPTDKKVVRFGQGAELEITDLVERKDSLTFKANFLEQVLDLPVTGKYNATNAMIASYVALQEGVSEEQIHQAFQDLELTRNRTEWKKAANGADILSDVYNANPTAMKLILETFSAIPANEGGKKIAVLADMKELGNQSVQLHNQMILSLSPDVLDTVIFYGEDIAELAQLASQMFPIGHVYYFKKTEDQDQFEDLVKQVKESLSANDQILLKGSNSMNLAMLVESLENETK
Method in brief: (§1)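 Purified S. pneumoniae MurF in 50 mM Hepes pH 8.0 with 50 mM MgCl2, 0.005% Triton X-114, 100 µM D-Ala-D-Ala, 50 µM UMtri-L-Lys and 250 µM ATP, with 5% DMSO final. After 15 min at 37 °C, Biomol reagent was added and absorbance read at 650 nm, in duplicate. RA was taken against a 5% DMSO control. IC50 was the 50% RA point from seven concentrations.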

Escherichia coli [2] = assay: Inhibition of […] MurF ligase using D-Ala-D-Ala as substrate assessed as residual activity at 100 uM after 15 mins by malachite green assay
Method in brief: (§2)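 After 15 min at 37 °C, Biomol reagent was added and phosphate read at 650 nm, in duplicate. RA was taken relative to a 5% DMSO control. IC50 was taken as the concentration giving 50% RA, from seven concentrations.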

Staphylococcus aureus [3] = assay: Antibacterial activity against Staphylococcus aureus SH1000 assessed as decrease in membrane integrity at 4 times MIC by BacLight assay; type: functional, organism-based
Method in brief: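 Membrane damage was measured with the BacLight assay in cells exposed to compound at 4 × MIC and compared with a drug-free control.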

[4] = molecular target: T2, UDP-N-acetylmuramoyl-tripeptide--D-alanyl-D-alanine ligase (Streptococcus pneumoniae, UniProt Q9ZHC3); assay: Inhibition of Streptococcus pneumoniae MurF ligase using D-Ala-D-Ala as substrate after 15 mins by malachite green assay; method in brief: as §1
T2 sequence (Q9ZHC3 whole entry): T1 sequence (whole entry)

Staphylococcus aureus [5] = assay: Antibacterial activity against Staphylococcus aureus SH1000 assessed as growth inhibition by broth microdilution method; type: functional
Method in brief: (§3)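 MICs by broth microdilution in Mueller-Hinton broth following CLSI guidelines.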

Escherichia coli [6] = assay: Antibacterial activity against Escherichia coli 1411 assessed as growth inhibition by broth microdilution method in presence of polymyxin B nonapeptide; type: functional
Method in brief: (§4)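 Broth microdilution MIC in Mueller-Hinton broth per CLSI, run with 4 µg/mL polymyxin B nonapeptide to permeabilize the outer membrane.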

Escherichia coli [7] = assay: Antibacterial activity against Escherichia coli 1411 assessed as growth inhibition by broth microdilution method; type: functional; method in brief: as §3
[8] = Inhibition of Escherichia coli MurF ligase using D-Ala-D-Ala as substrate after 15 mins by malachite green assay; method in brief: as §2
Escherichia coli [9] = assay: Antibacterial activity against Escherichia coli AB734 assessed as growth inhibition by broth microdilution method; type: functional; method in brief: as §3
Escherichia coli [10] = assay: Antibacterial activity against Escherichia coli SM1411 harboring acrAB deletion mutant assessed as growth inhibition by broth microdilution method; type: functional
Method in brief: (§5)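 MIC by broth microdilution in Mueller-Hinton broth following CLSI guidelines. ES100 is the tolC derivative of AB734, and SM1411 is the acrAB derivative of 1411; both are efflux-deficient E. coli strains. Growth inhibition was read as the minimum inhibitory concentration.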

Escherichia coli [11] = assay: Antibacterial activity against Escherichia coli AB734 assessed as growth inhibition by broth microdilution method in presence of polymyxin B nonapeptide; type: functional; method in brief: as §4
Escherichia coli [12] = assay: Antibacterial activity against Escherichia coli ES100 harboring tolC deletion mutant assessed as growth inhibition by broth microdilution method; type: functional; method in brief: as §5
[13] = molecular target: T1, UDP-N-acetylmuramoyl-tripeptide--D-alanyl-D-alanine ligase (Streptococcus pneumoniae); assay: Inhibition of Streptococcus pneumoniae MurF ligase using D-Ala-D-Ala as substrate assessed as residual activity at 250 uM after 15 mins by malachite green assay; method in brief: as §1
Escherichia coli [14] = assay: Inhibition of […] MurF ligase using D-Ala-D-Ala as substrate assessed as residual activity at 250 uM after 15 mins by malachite green assay; method in brief: as §2

Activity [1] [%] | Activity (Escherichia coli [2]) [%] | Compound | Activity (Staphylococcus aureus [3]) | IC50 [4] [µM] | MIC (Staphylococcus aureus [5]) [µg/mL] | MIC (Escherichia coli [6]) [µg/mL] | MIC (Escherichia coli [7]) [µg/mL] | IC50 [8] [µM] | MIC (Escherichia coli [9]) [µg/mL] | MIC (Escherichia coli [10]) [µg/mL] | MIC (Escherichia coli [11]) [µg/mL] | MIC (Escherichia coli [12]) [µg/mL] | Activity [13] [%] | Activity (Escherichia coli [14]) [%]
98 | 93 | N#Cc1c(NC(=O)c2cccc(OCCN)c2)sc2c1CCCC2 |  |  |  |  |  |  |  |  |  |  |  | 
81 | 82 | N#Cc1c(NC(=O)c2cc(OCc3ccccc3)ccc2Cl)sc2c1CCCC2 |  |  |  |  |  |  |  |  |  |  |  | 
102 | 97 | N#Cc1ccc(COc2ccc(Cl)c(C(=O)Nc3sc4c(c3C#N)CCCC4)c2)cc1 |  |  |  |  |  |  |  |  |  |  |  | 
81 | 99 | N#Cc1c(NC(=O)c2cccc(OCC3CCCC3)c2)sc2c1CCCC2 |  |  |  |  |  |  |  |  |  |  |  | 

The remaining lines, values behind:

Compound | Activity [1] [%] | Activity (Escherichia coli [2]) [%] | Activity (Staphylococcus aureus [3]) | IC50 [4] [µM] | MIC (Staphylococcus aureus [5]) [µg/mL] | MIC (Escherichia coli [6]) [µg/mL] | MIC (Escherichia coli [7]) [µg/mL] | IC50 [8] [µM] | MIC (Escherichia coli [9]) [µg/mL] | MIC (Escherichia coli [10]) [µg/mL] | MIC (Escherichia coli [11]) [µg/mL] | MIC (Escherichia coli [12]) [µg/mL] | Activity [13] [%] | Activity (Escherichia coli [14]) [%]
N#Cc1c(NC(=O)c2cccc(OCc3ccc(Cl)cc3)c2)sc2c1CCCC2 | 102 | 97 |  |  |  |  |  |  |  |  |  |  |  | 
N#Cc1c(NC(=O)c2cccc(OCn3cccn3)c2)sc2c1CCCC2 | 89 | 85 |  |  |  |  |  |  |  |  |  |  |  | 
N#Cc1c(NC(=O)c2cc(OCCNC(=N)N)ccc2Cl)sc2c1CCC(c1ccc(O)cc1)C2 (configuration not stated) |  |  | inactive |  |  |  |  |  |  |  |  |  |  | 
Cl.N#Cc1c(NC(=O)c2cc(OCCNC(=N)N)ccc2Cl)sc2c1CCN(Cc1ccccc1)C2 |  |  | inactive | 55 | 8 | 16 | 32 | 57 | 32 | 32 | 16 | 8 |  | 
COc1ccc(CN2CCc3c(sc(NC(=O)c4cc(OCCN)ccc4Cl)c3C#N)C2)cc1 |  |  | inactive | 125 | 128 | 64 | 128 | 73 | 128 | 64 | 64 | 32 |  | 
Cl.N#Cc1ccc(CN2CCc3c(sc(NC(=O)c4cc(OCCNC(=N)N)ccc4Cl)c3C#N)C2)cc1 |  |  | inactive | 61 | 16 | 32 | 128 | 66 | 256 | 16 | 32 | 16 |  | 
COC(=O)c1ccc(CN2CCc3c(sc(NC(=O)c4cc(OCCNC(=N)N)ccc4Cl)c3C#N)C2)cc1.Cl |  |  | inactive | 37 | 8 | 32 | 64 | 80 | 64 | 16 | 32 | 8 |  | 
N#Cc1c(NC(=O)c2cc(OCCNC(=O)C(F)(F)F)ccc2Cl)sc2c1CCNC2.O=C(O)C(F)(F)F |  |  |  |  | > 256 | > 256 | > 256 |  | > 256 | > 256 | > 256 | > 256 | 99 | 91
